Test [1] concerns the target T1, Histamine H4 receptor (Homo sapiens, UniProt Q9H3N8). Put plainly: Displacement of [3H]histamine from human histamine H4 receptor transfected in SK-N-MC cells.
Test [2] has as its target T1, Histamine H4 receptor. The test can be described thus: Agonist activity at human histamine H4 receptor transfected in SK-N-MC cells. The test is classed as functional, cell-based.
Test [3] addresses T1, Histamine H4 receptor. Put plainly: Activity at human histamine H4 receptor transfected in SK-N-MC cells by cAMP assay. The test is classed as functional, cell-based. In outline: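 Colorimetric cAMP read-out in SK-N-MC cells stably expressing the human H4 receptor together with a CRE-β-galactosidase reporter gene, used to measure functional activity.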
Background: Changes in cAMP serve as a functional read-out for many G protein-coupled receptors.

The target in test [4] is T1, Histamine H4 receptor. Conditions: SK-N-MC, 100 nM.
Test [5] concerns the target T1, Histamine H4 receptor. To be noted: SK-N-MC, 1 uM.
For test [6], the target named is T1, Histamine H4 receptor. Conditions: SK-N-MC, 300 nM.
Test [7] addresses T1, Histamine H4 receptor. To be noted: SK-N-MC, 30 nM.
Test [8] addresses T2, Histamine H1 receptor (Homo sapiens, UniProt P35367). The test can be described thus: Activity at human histamine H1 receptor transfected in COS7 cells by NF-kappaB luciferase reporter assay. Type of test: functional, cell-based, COS-7. (In general: A reporter such as luciferase makes a cellular process visible.)
In test [9] the target is T2, Histamine H1 receptor. Put plainly: Displacement of [3H]mepyramine from human histamine H1 receptor.
For another test, the target named is Histamine H2 receptor (Homo sapiens, UniProt P25021). The test can be described thus: Displacement of [3H]APT from human histamine H2 receptor transfected in COS7 cells. Type of test: cell-based, COS-7. A general note: Displacement assays read how much labelled ligand stays bound in the presence of the test substance.
The target in the next test is Histamine H3 receptor (Homo sapiens, UniProt Q9Y5N1). The test can be described thus: Displacement of [3H]histamine from human histamine H3 receptor transfected in SK-N-MC cells. The test is classed as cell-based. In outline:
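Homogenates of SK-N-MC cells stably expressing the human H3 receptor were used. Affinity was determined by radioligand displacement.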

Test [10] concerns the target T1, Histamine H4 receptor. Conditions: SK-N-MC, 10 nM.

The structures appear in SMILES notation.

T1 sequence (Q9H3N8 whole entry): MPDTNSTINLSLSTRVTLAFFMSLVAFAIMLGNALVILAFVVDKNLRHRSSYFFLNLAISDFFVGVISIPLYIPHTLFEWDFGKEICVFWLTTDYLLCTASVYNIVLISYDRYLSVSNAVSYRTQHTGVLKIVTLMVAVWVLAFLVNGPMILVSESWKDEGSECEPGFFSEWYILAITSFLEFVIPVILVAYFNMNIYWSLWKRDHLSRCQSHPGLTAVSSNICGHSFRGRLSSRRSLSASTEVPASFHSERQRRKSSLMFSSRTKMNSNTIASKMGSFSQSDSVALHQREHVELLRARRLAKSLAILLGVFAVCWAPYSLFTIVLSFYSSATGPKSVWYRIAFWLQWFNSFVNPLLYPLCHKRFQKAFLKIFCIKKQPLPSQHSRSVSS
T2 sequence (P35367 whole entry): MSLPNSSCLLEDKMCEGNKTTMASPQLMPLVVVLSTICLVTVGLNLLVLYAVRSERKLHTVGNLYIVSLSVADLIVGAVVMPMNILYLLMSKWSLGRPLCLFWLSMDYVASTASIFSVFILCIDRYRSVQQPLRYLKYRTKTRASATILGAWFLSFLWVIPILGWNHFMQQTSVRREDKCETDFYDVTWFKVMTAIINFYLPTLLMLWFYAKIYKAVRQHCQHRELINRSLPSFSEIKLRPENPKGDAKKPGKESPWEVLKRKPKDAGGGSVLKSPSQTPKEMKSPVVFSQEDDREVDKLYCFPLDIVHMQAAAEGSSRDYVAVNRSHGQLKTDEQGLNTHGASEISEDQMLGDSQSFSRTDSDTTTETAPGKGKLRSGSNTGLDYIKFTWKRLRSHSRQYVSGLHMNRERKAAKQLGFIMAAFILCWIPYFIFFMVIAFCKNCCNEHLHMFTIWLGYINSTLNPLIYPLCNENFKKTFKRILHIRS
Histamine H3 receptor, sequence (Q9Y5N1 whole entry): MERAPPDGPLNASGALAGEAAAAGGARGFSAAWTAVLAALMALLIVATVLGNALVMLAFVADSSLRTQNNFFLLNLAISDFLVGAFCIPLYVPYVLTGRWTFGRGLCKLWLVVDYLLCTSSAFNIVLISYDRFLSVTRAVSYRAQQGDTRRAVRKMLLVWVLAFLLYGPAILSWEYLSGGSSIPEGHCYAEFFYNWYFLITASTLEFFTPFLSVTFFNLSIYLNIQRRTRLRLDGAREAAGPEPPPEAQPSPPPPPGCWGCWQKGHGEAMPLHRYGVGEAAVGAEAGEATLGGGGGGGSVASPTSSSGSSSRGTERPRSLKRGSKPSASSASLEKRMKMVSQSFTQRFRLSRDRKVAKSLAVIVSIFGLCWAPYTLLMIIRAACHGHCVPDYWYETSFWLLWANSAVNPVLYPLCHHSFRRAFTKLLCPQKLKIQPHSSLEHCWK
Histamine H2 receptor, sequence (P25021 whole entry): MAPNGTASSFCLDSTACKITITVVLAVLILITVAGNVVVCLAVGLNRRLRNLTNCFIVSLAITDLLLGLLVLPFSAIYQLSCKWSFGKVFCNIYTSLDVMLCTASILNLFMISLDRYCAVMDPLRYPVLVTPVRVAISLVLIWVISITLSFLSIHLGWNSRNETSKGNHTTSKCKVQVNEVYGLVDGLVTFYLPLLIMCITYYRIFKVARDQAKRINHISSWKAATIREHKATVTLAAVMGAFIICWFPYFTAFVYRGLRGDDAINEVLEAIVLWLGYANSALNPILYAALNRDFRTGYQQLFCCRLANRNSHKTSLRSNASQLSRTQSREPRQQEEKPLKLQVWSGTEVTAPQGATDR

On to `CC(C)N1CCN(C2=Nc3cc(Cl)ccc3Oc3ccccc32)CC1`, for which the Ki (in general, the dissociation constant of the complex between target and ligand, obtained from inhibition or displacement) on Histamine H4 receptor [1] is 1070 nM.
Regarding `CN1CCN(C2=Nc3cc(Cl)ccc3Oc3ccc(F)cc32)CC1`, the affinity at Histamine H4 receptor [1] corresponds to a Ki of 191 nM. In addition, on Histamine H4 receptor [2], the Activity was 1. In addition, the EC50 (commonly the concentration that produces a half-maximal response) on Histamine H4 receptor [3] is 81.3 nM.
For `Clc1ccc2c(c1)N=C(N1CCNCC1)c1ccccc1O2`, at Histamine H4 receptor [1], the Ki was 324 nM.
On Histamine H4 receptor [1], `CN1CCN(C2=Nc3ccc(Cl)cc3Oc3c(F)cccc32)CC1` showed a Ki of 30.9 nM. In addition, the Activity at Histamine H4 receptor [2] turned out to be 1. The same molecule showed an EC50 on Histamine H4 receptor [3] of 20.4 nM.
On the same counts, the results for `CN1CCN(C2=Nc3ccccc3Oc3ccc(Cl)cc32)CC1` [LOXAPINE] are 4570 nM, 0.5 and 219 nM.
`CN1CCN(C2=Nc3cc(Cl)ccc3Sc3ccccc32)CC1` [ISOCLOTHIAPINE] had a Ki on Histamine H4 receptor [1] of 2040 nM.
`Clc1ccc2c(c1)N=C(N1CCOCC1)c1ccccc1N2`: the Ki at Histamine H4 receptor [1] is > 10000 nM.
Regarding `CN1CCN(C2=Nc3cc(Cl)ccc3Nc3ccccc32)CC1`, the values for the Bmax at Histamine H4 receptor [4], at Histamine H4 receptor [5] and on Histamine H4 receptor [6] were 996 fmol/mg, 987 fmol/mg and 899 fmol/mg, respectively.
As for `CN1CCN(C2=Nc3cc(Cl)ccc3Oc3ccccc32)CC1` [ISOLOXAPINE], on Histamine H4 receptor [1], the Ki was 42.7 nM. At Histamine H4 receptor [2], this molecule registered an Activity of 1. It took 28.2 nM to reach a half-maximal effect at Histamine H4 receptor [3] (EC50).
`Clc1ccc2c(c1)N=C(N1CCCCC1)c1ccccc1N2`: on Histamine H4 receptor [1], the Ki is > 10000 nM.
On the same count and under the same terms, as for `CN1CCN(C2=Cc3ccccc3Oc3ccc(Cl)cc32)CC1`, the figure is > 10000 nM; as for `OCCN1CCN(C2=Nc3cc(Cl)ccc3Nc3ccccc32)CC1`, 4680 nM.
Take `CN1CCN(C2=Nc3cc(Cl)ccc3Oc3cc(Cl)ccc32)CC1`: on Histamine H4 receptor [1], the Ki was 309 nM. The Activity on Histamine H4 receptor [2] amounted to 1. Moreover, it took 102 nM to reach a half-maximal effect on Histamine H4 receptor [3] (EC50).
On the same counts, the results for `CN1CCN(C2=Nc3ccc(Cl)cc3Oc3cc(F)ccc32)CC1` are 38.9 nM, 1 and 38.9 nM.
On the same counts, the results for `CN1CCN(C2=Nc3cc(Cl)ccc3Oc3c(F)cccc32)CC1` are 27.5 nM, 1 and 14.8 nM.
On to `CN1CCN(C2=Nc3ccc(Cl)cc3Oc3c(Cl)cccc32)CC1`, for which, on Histamine H4 receptor [1], the Ki is 45.7 nM. In addition, the Activity at Histamine H4 receptor [2] turned out to be 1. The same molecule had an EC50 at Histamine H4 receptor [3] of 14.8 nM.
Turning to `CCN1CCN(C2=Nc3cc(Cl)ccc3Oc3ccccc32)CC1`, the affinity on Histamine H4 receptor [1], expressed as Ki, was 288 nM.
Consider `Cc1ccc2c(c1)Oc1ccccc1C(N1CCN(C)CC1)=N2`, for which, at Histamine H4 receptor [1], the Ki was 79.4 nM. At Histamine H4 receptor [2], this molecule showed an Activity of 1. Besides, on Histamine H4 receptor [3], the half-maximal effective concentration (EC50) was 105 nM.
Take `CN1CCN(C2=Nc3cc(Cl)ccc3N(C)c3ccccc32)CC1`: affinity at Histamine H4 receptor [1] was put at a Ki of 1410 nM.
On to `CN1CCN(C2=Nc3ccc(Cl)cc3Oc3ccccc32)CC1`, for which the Bmax was 934 fmol/mg at Histamine H4 receptor [4], 934 fmol/mg on Histamine H4 receptor [7] and 951 fmol/mg at Histamine H4 receptor [10]. This molecule showed an EC50 at Histamine H1 receptor [8] of 6.76 nM. Moreover, the results for the Ki on Histamine H1 receptor [9], at Histamine H2 receptor and at Histamine H3 receptor were 7.76 nM, 8710 nM and 9120 nM, respectively. Further, the Activity on Histamine H4 receptor [2] turned out to be 1.
The molecule `CN1CCN(C2=Nc3ccccc3Oc3ccccc32)CC1` had a Ki at Histamine H4 receptor [1] of 132 nM. This molecule showed an Activity on Histamine H4 receptor [2] of 1. Further, on Histamine H4 receptor [3], the 50% effective concentration (EC50) is 302 nM.
Regarding `CN1CCN(C2=Nc3ccccc3Cc3ccccc32)CC1` [PERLAPINE], the Ki at Histamine H4 receptor [1] is 4790 nM.

(Values after ChEMBL document CHEMBL1137432, “Characterization of the histamine H4 receptor binding site. Part 1. Synthesis and pharmacological evaluation of dibenzodiazepine derivatives” (J Med Chem, 2006).)
